{
  "source": "ChEMBL document CHEMBL4368872",
  "about": "“Synthesis and anticonvulsant activity of phenoxyacetyl derivatives of amines, including aminoalkanols and amino acids” (Medchemcomm, 2018)",
  "key": {"[1]": {"assay": "Neurotoxicity in Sprague-Dawley rat at 100 mg/kg, ip measured after 2 hrs by rotarod test", "format": "toxicity, organism-based", "details": "in vivo, 2 h", "summary_of_the_method": "(§1)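 Rat neurotoxicity after i.p. or p.o. dosing was scored as animals impaired / animals tested at each time point. For p.o. dosing, TD50 was obtained by probit analysis.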"}, "Mus musculus [2]": {"system": "Mus musculus", "assay": "Anticonvulsant activity in CF-1 mouse model of maximal electroshock-induced seizure assessed as suppression of tonic hind limb extension at 110 mg/kg, ip measured at 0.25 hrs post dose", "format": "functional, organism-based", "summary_of_the_method": "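Mice dosed i.p. and given maximal electroshock at 50 mA. Read-out is protection, reported as number protected / number tested at 0.25, 0.5, 1 and 4 h after dosing.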"}, "Mus musculus [3]": {"system": "Mus musculus", "assay": "Anticonvulsant activity in CF-1 mouse assessed as protection against 44 mA current-induced seizure at 120 mg/kg, ip after 15 mins by 6 Hz psychomotor test", "format": "functional, organism-based", "summary_of_the_method": "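Mice dosed i.p. (30, 100, 300 mg/kg; one line at 120 mg/kg read at 15 min). Corneal stimulation at 6 Hz, 44 mA for 3 s from a constant-current device induces a psychomotor seizure with stunned posture, forelimb automatisms, clonus, vibrissae twitching and Straub tail. Scored as number of animals protected / number tested (4 per group) at 0.5 and 2 h.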"}, "[4]": {"assay": "Neurotoxicity in Sprague-Dawley rat at 30 mg/kg, ip measured after 0.5 hrs by rotarod test", "format": "toxicity, organism-based", "details": "in vivo", "summary_of_the_method": "as §1"}, "[5]": {"assay": "Neurotoxicity in Sprague-Dawley rat at 30 mg/kg, ip measured after 1 hr by rotarod test", "format": "toxicity, organism-based", "details": "in vivo", "summary_of_the_method": "as §1"}, "[6]": {"assay": "Neurotoxicity in Sprague-Dawley rat at 300 mg/kg, ip measured after 1 hr by rotarod test", "format": "toxicity, organism-based", "details": "in vivo", "summary_of_the_method": "as §1"}, "Rattus norvegicus [7]": {"system": "Rattus norvegicus", "assay": "Anticonvulsant activity in hippocampal kindling Sprague-Dawley rat model assessed as after discharge time at 100 mg/kg, ip administered as single dose measured after 15 mins", "format": "functional", "summary_of_the_method": "(§2)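 Rats implanted with a hippocampal electrode and kindled with suprathreshold trains (200 µA, 10 s, 50 Hz) every 30 min for 6 h on alternate days until fully kindled. One week later they received a single i.p. dose. Seizure score (Racine scale) and afterdischarge duration were recorded at 0–135 min and compared with the control stimulus given 15 min before dosing; each animal served as its own control. Values are mean ± SEM.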"}, "Rattus norvegicus [8]": {"system": "Rattus norvegicus", "assay": "Anticonvulsant activity in hippocampal kindling Sprague-Dawley rat model assessed as after discharge time at 100 mg/kg, ip administered as single dose measured after 45 mins", "format": "functional", "summary_of_the_method": "as §2"}, "Astrocyte": {"system": "Astrocyte", "assay": "Cytotoxicity against human astrocytes at 10 to 200 uM after 24 hrs by MTT assay", "format": "cell-based", "summary_of_the_method": "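Human astrocytes derived from iPSCs via neural stem cells (7 days neural induction, then 17 days in astrocyte growth medium; GFAP-confirmed). Cells seeded at 1×10^4 per well in 1% FBS medium the day before, then exposed to 10–200 µM for 24 h with vehicle controls. MTT added for 4 h at 37 °C, formazan dissolved, OD read at 570 nm.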"}},
  "note": "Activity calls are given as the source filed them.",
  "data": [
    {"smiles": "Cc1cccc(C)c1OCC(=O)N[C@H](C)CO", "values": [
      {"measurement": "Activity", "setting": "[1]", "result": "Non-Toxic"},
      {"measurement": "Activity", "setting": "Mus musculus [2]", "result": "Active"},
      {"measurement": "Activity", "setting": "Mus musculus [3]", "result": "Active"},
      {"measurement": "Activity", "setting": "[4]", "result": "Non-Toxic"},
      {"measurement": "Activity", "setting": "[5]", "result": "Non-Toxic"},
      {"measurement": "Activity", "setting": "[6]", "result": "Toxic"},
      {"measurement": "Time", "setting": "Rattus norvegicus [7]", "result": 48, "unit": "s"},
      {"measurement": "Time", "setting": "Rattus norvegicus [8]", "result": 86, "unit": "s"},
      {"measurement": "Activity", "setting": "Astrocyte", "result": "Non-Toxic"}
    ]}
  ]
}
